Paper PMC12518644 (Scientific Reports, 2025)

Test system: MDA-MB-231 BC cell line
Assay: MTT cytotoxicity assay on MDA-MB-231 breast cancer cells
Type: cell-based
Settings: Homo sapiens, MDA-MB-231, 48 h, read-out: IC50 Values, MDA-MB-231, MTT, 48 h
Procedure, shortened: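 Cells grown in DMEM with 10% FBS and 1% antibiotics (100 U/ml penicillin), seeded at 1.0 × 10^4 cells/well, and incubated 24 h at 37 °C under 5% CO2. Medium then replaced with test compound at 6.5, 12.5, 25 or 50 µM for 48 h. MTT (5 mg/mL solution) added for 4 h, formazan dissolved in DMSO, and absorbance read at 570 nm. IC50 derived from dose-response.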

Q: With `Cc1ccc(S(=O)(=O)n2cc(/C=N/NC(=O)c3cccc4ccccc34)c3ccccc32)cc1` [Compound 5p, (E )-N’ -[(1-Tosyl-1 H -indol-3-yl)methylene]−1-naphthohydrazide] as the compound, how does the IC50 read?
A: 18.1 ± 0.2 µM
